Only some compounds are listed: those with a hit (about 2.9% of all), similar ones and a draw of the others.
5-HT1A blocker: human 5-HT1a receptor antagonists, primary screen, cell-based, CHO, Ga15 NFAT-bla reporter; 62,000 compounds, 0.68% hits; inhibition, % at 10 µM; 5-hydroxytryptamine receptor 1A (Homo sapiens), P08908; CHO 5-HT1a Ga15 NFAT-bla reporter, antagonist mode;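 active = inhibition above the mean of all tested compounds plus 3 SD, cut at about 43% in these data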;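 note: receptor stimulated by 5-CT agonist at 100 nM near EC80; beta-lactamase reporter measured by ratiometric fluorescence of a cleavable substrate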
S1P3 agonist: human S1P3 receptor agonists, primary screen, cell-based, primary and confirmation, NFAT-BLA reporter; Sphingosine 1-phosphate receptor 3 (Homo sapiens), Q99500; S1P3 NFAT-BLA reporter cells, agonism, FRET ratio; relative to 1 µM S1P, basal subtracted; activation, % at 4.5 µM; 60,000 compounds, 0.1% hits; AID 373, 2006;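 active = activation above the screen-wide mean plus 3 SD, cut at about 4.5% in these data, passing the limit was not always enough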
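Assay system: CHO cells stably expressing human S1P3, Gα16 and NFAT-β-lactamase reporter. Timing: overnight plating, 4 h compound 37 °C, 2 h substrate RT. Signal: β-lactamase FRET emission ratio 460/535 nm. Measure: percent activation versus median 1 µM S1P response, basal-subtracted, per plate. Repeats: primary screen single test, confirmation screen in triplicate.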
HTR1A agonist: human 5-HT1a receptor agonists, primary screen, cell-based, CHO, Ga15 NFAT-bla reporter; 5-hydroxytryptamine receptor 1A (Homo sapiens), P08908; CHO 5-HT1a Ga15 NFAT-bla reporter, FRET ratio; 0% basal, 100% maximal reference agonist; activation, % at 10 µM; 65,000 compounds, 0.56% hits; AID 567, 2006;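 active = activation above the screen-wide mean activation plus 3 SD, cut at about 19% in these data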;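 note: 0% = DMSO wells and 100% = 5-CT at EC100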
HTR1E antagonist: 5-HT1E receptor antagonists, primary screen, cell-based, HTS; 5-hydroxytryptamine receptor 1E (Homo sapiens), P28566; CHO 5-HT1E Ga15 NFAT-bla reporter, FRET, antagonist; inhibition, % at 6 µM; 65,000 compounds, 0.99% hits;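 active = inhibition above a set limit, the mean inhibition across every tested compound plus 3 SD, cut at about 29% in these data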;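 note: signal is the 460 over 535 nm emission ratio of beta-lactamase substrate; 0% = agonist plus DMSO wells and 100% = wells without agonist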
Target sequence (P28566 whole entry, looked up): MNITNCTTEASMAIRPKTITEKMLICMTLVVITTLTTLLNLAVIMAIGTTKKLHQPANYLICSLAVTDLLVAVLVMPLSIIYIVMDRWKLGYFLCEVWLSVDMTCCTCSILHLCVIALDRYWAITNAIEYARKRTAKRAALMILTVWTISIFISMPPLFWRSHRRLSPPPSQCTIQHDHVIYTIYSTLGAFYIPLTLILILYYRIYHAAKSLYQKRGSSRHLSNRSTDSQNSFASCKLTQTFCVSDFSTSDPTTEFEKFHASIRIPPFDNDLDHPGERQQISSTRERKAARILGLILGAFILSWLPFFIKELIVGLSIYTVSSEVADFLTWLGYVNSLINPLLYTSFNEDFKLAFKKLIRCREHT
S1P1 ag-PAM: S1P1 agonists and agonism potentiators, primary screen, cell-based, primary and confirmation screens, CRE-bla reporter; Sphingosine 1-phosphate receptor 1 (Homo sapiens), P21453; S1P1 CRE-bla cells, forskolin, beta-lactamase FRET, potentiator mode; S1P1 agonist co-added at EC20, 2 nM; 100% = saturating reference agonist, 0% = basal; activation, % at 9.5 µM; 56,000 compounds, 0.57% hits;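 active = activation above a cutoff set at the mean activation of all tested compounds plus 3 SD, cut at about 54% in these data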;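 note: forskolin at 4 µM as EC80 and the EC20 agonist is SEW2871; 100% = SEW2871 at its EC100 plus forskolin at EC80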
5HT1E ag: 5-HT1E receptor agonists, primary screen, cell-based, HTS; 65,000 compounds, 0.69% hits; 5-hydroxytryptamine receptor 1E (Homo sapiens), P28566; activation, % at 6 µM; CHO 5-HT1E Ga15 NFAT-bla reporter, FRET; 0% DMSO wells, 100% control agonist wells;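 active = activation above a set limit, the screen-wide mean activation plus 3 SD, cut at about 8.5% in these data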;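 note: 100% = positive control agonist at 1 µM giving full maximal response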
* marks the source's active call; other numbers are inactive results; nt = not tested or not shown.

SMILES	5-HT1A blocker	S1P3 agonist	HTR1A agonist	HTR1E antagonist	S1P1 ag-PAM	5HT1E ag
Clc1cccc(-c2nnc(SCc3nc4ccccc4[nH]3)n2Cc2ccco2)c1	26.7	0.3	0.6	15.0	-16.3	0.8
COc1cc(C(=O)Oc2c(CN3CCOCC3)cc(Cl)c3cccnc23)cc(OC)c1OC	17.8	-1.4	0.5	38.4*	-31.6	1.7
COc1ccc(CCN2C(=O)c3[nH]nc(-c4ccccc4O)c3C2c2ccccc2)cc1OC (configuration not stated)	34.7	-1.0	0.6	6.0	-2.0	0.9
Cc1ccc(S(=O)(=O)C(C#N)c2nc3ccccc3nc2N2CCCCC2)cc1 (configuration not stated)	3.2	nt	2.8	-7.4	nt	1.1
O=C(CN1C(=O)CCC1=O)Nc1nc(-c2ccc(Cl)s2)cs1	15.1	0.4	-1.7	2.2	14.1	-0.2
CCOc1cc(CN2CCN(c3cccc(C(F)(F)F)c3)CC2)ccc1O	33.4	-0.4	20.1*	8.8	nt	8.3
COc1ccc(CC(=O)Nc2cc(C)c3c(=O)oc4ccccc4c3n2)cc1	-23.4	-1.1	3.3	5.2	-13.1	0.4
Nc1nc2n(n1)C(c1c(F)cccc1Cl)CC(c1ccc(F)cc1)N2 (configuration not stated)	-7.3	-0.6	-3.0	-9.3	-14.8	1.5
CSCCOC(=O)c1[nH]c2c(c1C)C(=O)CC(c1ccco1)C2 (configuration not stated)	27.1	0.1	0.1	56.6*	21.3	0.6
O=C(c1ccco1)N(CCCN1CCOCC1)c1nc(-c2ccc(F)cc2)cs1	14.4	-1.0	-0.2	8.2	8.6	0.8
COc1cccc(NC(=O)CSc2nc3n[nH]c(C)c3c(=N)n2-c2cccc(OC)c2)c1	-11.1	-0.4	1.8	33.5*	-10.3	1.3
COc1cc(CN2CCN(c3cccc(C)c3C)CC2)cc(OC)c1O	-1.9	-1.7	-2.2	5.0	-17.5	57.0*
COc1cccc(C2CC(=O)Nc3cc4c(cc32)OCCO4)c1OC(C)C (configuration not stated)	12.5	-1.4	-1.0	5.7	-22.9	0.6
Cn1c(N2CCOCC2)nc(-c2ccccc2)c1-c1ccccc1	0.4	1.2	2.0	-5.8	5.1	20.4*
Cc1ccc(C2=Nc3ccccc3NC(C)(c3ccc(C)o3)C2)o1 (configuration not stated)	49.1*	-0.8	-0.9	20.5	-0.8	16.7*
CCC(=O)N1CCN(c2ccc(NC(=O)c3cc4ccccc4o3)cc2Cl)CC1	31.3	-0.9	1.4	35.8*	nt	0.3
COc1cc(OC)c(OC)cc1CN1CCN(c2ccccc2OC)CC1	46.3*	-1.0	-1.1	18.6	nt	23.4*
CC1=CC(C)(C)Nc2ccc(OC(=O)c3cccnc3)cc21	25.8	0.3	16.8	30.4*	64.5*	4.2
Clc1ccccc1OCc1nc(-c2ccncc2)no1	-9.8	-0.6	-0.8	-2.6	nt	1.3
CCn1c2ccccc2c2nnc(SCc3ccccc3)nc21	19.8	0.2	1.2	32.8*	-14.0	1.3
Cc1ccc(S(=O)(=O)N(C)CCCC(=O)n2nc(C)cc2C)cc1	-10.3	-0.6	1.2	-5.4	nt	0.3
O=C(CN1C(=O)NC2(CCCCCC2)C1=O)N1CCC(Cc2ccccc2)CC1	-17.8	-1.2	-1.7	1.4	19.1	-0.3
CCn1c(COc2ccc3c(c2)OCO3)nnc1SCC(=O)c1ccccc1	-3.8	-0.1	-0.6	5.8	13.9	-0.5
O=C1CSC(c2ccccc2F)N1c1cc(Cl)ccc1O (configuration not stated)	8.0	-0.5	-1.5	30.4*	7.6	-0.7
CCn1c2ccccc2c2nnc(SCN3C(=O)c4ccccc4C3=O)nc21	-0.8	0.0	1.0	38.5*	nt	-0.7
SMILES	5-HT1A blocker	S1P3 agonist	HTR1A agonist	HTR1E antagonist	S1P1 ag-PAM	5HT1E ag
Cc1cc(C(=O)CSc2nnc(-c3cccs3)o2)c(C)n1-c1ccccc1	12.4	-0.7	-1.1	0.9	100.9*	0.0
CCCn1cnc2c(c1=O)c1nc3ccccc3nc1n2Cc1ccccc1OC	1.0	-0.9	-1.0	7.1	-9.8	-1.1
O=C1c2ccccc2C(O)N1Cc1ccco1 (configuration not stated)	3.7	22.8	0.2	19.4	20.4	0.4
O=C(CCN1CCN(c2ccccc2F)CC1)Nc1ccccc1F	32.5	-1.1	-0.9	-6.7	-23.5	0.7
N=c1n(Cc2ccccc2)c2ccccc2n1CC(O)COc1ccccc1 (configuration not stated)	22.0	-0.7	19.7*	4.6	-15.3	-0.5
CC(=O)N1CCN(c2ccc(NCc3ccc4c(c3)OCO4)cc2)CC1	-6.8	-0.1	42.7*	-3.3	-26.1	0.3
O=S(=O)(NCc1cn2ccsc2n1)c1cccs1	2.3	-0.5	-4.7	-0.3	-35.6	-0.4
CCOc1ccccc1N(C(=O)Cn1nnnc1-c1ccc(C)o1)C(CC)C(=O)NC(C)(C)C (configuration not stated)	-12.5	-0.1	-0.6	-2.9	-15.5	0.2
Cc1cc(C(=O)CSc2nnc(-c3ccco3)o2)c(C)n1-c1ccc2c(c1)OCCO2	5.1	-0.3	-2.8	4.6	62.3*	-0.4
CCn1c(SCC(=O)O)nnc1C1CCCCC1	-17.3	-0.1	-1.0	-3.0	-4.3	-1.7
COCCOC(=O)c1[nH]c2c(c1C)C(=O)CC(c1ccco1)C2 (configuration not stated)	16.1	-0.7	-1.4	34.7*	-4.5	-0.6
CCOC(=O)CSC1=C(C#N)C(c2ccccc2Cl)C(C(=O)OC)C(=O)N1 (configuration not stated)	-4.2	-0.8	2.8	-0.5	nt	0.8
O=C(C1CCCN(c2ncccn2)C1)N1CCc2ccccc21 (configuration not stated)	-3.7	0.4	-1.9	2.6	0.3	-1.0
COC(=O)CSc1nc(C)c(Oc2ccccc2)c(=O)[nH]1	nt	-0.9	0.0	-3.2	6.4	0.3
O=C(Nc1ccc(N2CCOCC2)c(F)c1)c1ccncc1	9.5	-0.8	-1.7	5.9	15.9	-1.4
CCOC(=O)c1[nH]c(=O)[nH]c1COC(=O)c1cc2ccccc2o1	-0.6	-0.7	0.5	-7.7	nt	-0.2
CCOC(=O)CCSc1nc(C)cc(C(F)(F)F)c1C#N	-4.8	-0.2	-2.8	-0.6	nt	-1.3
COc1ccccc1N=c1scc(-c2ccc3c(c2)NC(=O)CO3)n1CC1CCCO1 (configuration not stated)	5.6	0.9	0.6	-2.4	7.7	0.1
CCCCOc1ccccc1C1CC(=O)NC2=C1C(=O)CCC2 (configuration not stated)	16.2	-2.3	-2.3	28.6*	-23.9	2.2
CCOC(=O)c1oc2ccccc2c1NC(=O)c1ccccc1OC	48.7*	0.6	-0.6	47.0*	-39.2	0.0
